Measurements: paper PMC2688716 (European neuropsychopharmacology : the journal of the …, 2008)
Counter-ions that a name gives are not always drawn.

How the values were obtained:
male, Swiss Webster mice [1] = assay: Dopamine assay, cerebellum; type: in vivo, mouse; conditions: AC927 10 mg/kg pretreatment + methamphetamine 5 mg/kg; Tukey q=4.55, P < 0.05
male, Swiss Webster mice [2] = assay: Core body temperature measurements; type: in vivo, mouse; conditions: AC927 5–20 mg/kg, i.p., 4 times at 2 h intervals; measured 1 h after each injection
[3] = target: Calcium, type N ion channel (Rattus norvegicus, UniProt Q02294); assay: Radioligand binding, calcium channel type N; conditions: 0.01 nM [125I]ω-conotoxin GVIA; nonspecific 0.1 μM ω-conotoxin GVIA; rat cerebral cortex; by NOVASCREEN; >10,000 = less than 30% displacement
male, Swiss Webster mice [4] = assay: Dopamine assay, striatum; type: in vivo, mouse; conditions: AC927 10 mg/kg pretreatment + methamphetamine 5 mg/kg; Tukey q=5.58, P < 0.01
[5] = target: Muscarinic, peripheral receptor; assay: Radioligand binding, muscarinic peripheral; conditions: 0.3 nM [3H]QNB; nonspecific 0.1 μM atropine; guinea pig bladder; by NOVASCREEN; >10,000 = less than 30% displacement
male, Swiss Webster mice [6] = assay: Dopamine transporter; conditions: 4 times at 2 h intervals
Melatonin receptor = assay: Radioligand binding, melatonin receptors; conditions: 70 pM [125I]2-Iodomelatonin; nonspecific 0.1 μM 2-iodomelatonin; chicken brain; by NOVASCREEN; >10,000 = less than 30% displacement
Procedure, shortened: (§1)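 Run by a contract screening service. Binding was measured in tissue homogenates. Ki was calculated with the Cheng-Prusoff equation from separately determined Kd values and reported as mean ± SEM of replicate assays.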

Serotonin transporter = Serotonin transporter (Rattus norvegicus, UniProt P31652); assay: Radioligand binding, serotonin transporter; conditions: 0.2 nM [3H]paroxetine; nonspecific 1.5 μM imipramine; rat brainstem; 90 min at 25° C; in-house; >10,000 = less than 30% displacement
male, Swiss Webster mice [7] = assay: Locomotor activity measurements; type: in vivo, mouse; conditions: i.p.
[8] = target: Muscarinic, central receptor; assay: Radioligand binding, muscarinic central; conditions: 0.15 nM [3H]QNB; nonspecific 0.1 μM atropine; rat cerebral cortex; by NOVASCREEN; >10,000 = less than 30% displacement
tumor cells = conditions: through a σ receptor-mediated mechanism; ref Crawford et al., 2002; cited from earlier work
[9] = target: Potassium, ATP-sensitive ion channel; assay: Radioligand binding, ATP-sensitive potassium channel; conditions: 0.2 nM [3H]glibenclamide; nonspecific 0.1 μM glibenclamide; rat cerebral cortex; by NOVASCREEN; >10,000 = less than 30% displacement
Procedure, shortened: as §1

[10] = ref Matsumoto and Mack, 2001; Matsumoto et al., 2002, 2003; cited from earlier work
NG108-15 cells = assay: Cytotoxicity; type: cell-based; conditions: methamphetamine 10–300 μM; 24 h and 48 h; 37° C; P < 0.0001

Serotonin transporter, sequence (P31652 whole entry): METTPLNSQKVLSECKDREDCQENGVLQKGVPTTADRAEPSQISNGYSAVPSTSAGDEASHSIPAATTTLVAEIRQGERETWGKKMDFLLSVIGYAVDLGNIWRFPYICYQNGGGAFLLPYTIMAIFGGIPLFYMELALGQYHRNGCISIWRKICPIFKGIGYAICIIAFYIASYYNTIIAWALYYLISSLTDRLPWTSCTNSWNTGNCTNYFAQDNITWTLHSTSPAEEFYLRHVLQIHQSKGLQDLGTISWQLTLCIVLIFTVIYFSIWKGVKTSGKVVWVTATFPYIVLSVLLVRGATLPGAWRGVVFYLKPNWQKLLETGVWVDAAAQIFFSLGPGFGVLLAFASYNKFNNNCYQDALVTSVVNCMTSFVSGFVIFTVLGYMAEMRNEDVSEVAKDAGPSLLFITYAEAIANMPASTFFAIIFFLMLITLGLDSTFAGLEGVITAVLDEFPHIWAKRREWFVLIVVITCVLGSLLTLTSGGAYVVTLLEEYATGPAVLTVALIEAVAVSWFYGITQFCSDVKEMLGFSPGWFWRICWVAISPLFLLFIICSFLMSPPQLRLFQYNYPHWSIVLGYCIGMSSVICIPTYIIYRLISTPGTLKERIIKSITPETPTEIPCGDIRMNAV
Calcium, type N ion channel, sequence (P54287 whole entry): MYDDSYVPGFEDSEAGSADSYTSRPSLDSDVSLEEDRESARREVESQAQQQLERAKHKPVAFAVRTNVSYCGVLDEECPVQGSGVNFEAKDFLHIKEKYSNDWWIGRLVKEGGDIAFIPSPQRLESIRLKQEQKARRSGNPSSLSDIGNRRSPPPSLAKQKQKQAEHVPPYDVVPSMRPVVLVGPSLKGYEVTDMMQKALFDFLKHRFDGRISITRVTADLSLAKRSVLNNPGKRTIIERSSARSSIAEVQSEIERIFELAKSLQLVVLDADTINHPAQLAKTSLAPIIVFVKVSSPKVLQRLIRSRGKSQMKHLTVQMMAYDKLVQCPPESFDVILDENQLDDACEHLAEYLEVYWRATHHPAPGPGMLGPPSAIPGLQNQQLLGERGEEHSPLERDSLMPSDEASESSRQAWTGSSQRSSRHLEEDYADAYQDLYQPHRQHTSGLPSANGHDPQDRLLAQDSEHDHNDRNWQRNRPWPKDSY
Calcium, type N ion channel, sequence (P54290 945-1091, further chain): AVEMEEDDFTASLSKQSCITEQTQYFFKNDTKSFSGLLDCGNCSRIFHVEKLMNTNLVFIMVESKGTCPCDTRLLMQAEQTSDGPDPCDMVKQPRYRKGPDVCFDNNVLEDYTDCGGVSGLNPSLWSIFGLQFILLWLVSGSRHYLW
Calcium, type N ion channel, sequence (Q02294 whole entry): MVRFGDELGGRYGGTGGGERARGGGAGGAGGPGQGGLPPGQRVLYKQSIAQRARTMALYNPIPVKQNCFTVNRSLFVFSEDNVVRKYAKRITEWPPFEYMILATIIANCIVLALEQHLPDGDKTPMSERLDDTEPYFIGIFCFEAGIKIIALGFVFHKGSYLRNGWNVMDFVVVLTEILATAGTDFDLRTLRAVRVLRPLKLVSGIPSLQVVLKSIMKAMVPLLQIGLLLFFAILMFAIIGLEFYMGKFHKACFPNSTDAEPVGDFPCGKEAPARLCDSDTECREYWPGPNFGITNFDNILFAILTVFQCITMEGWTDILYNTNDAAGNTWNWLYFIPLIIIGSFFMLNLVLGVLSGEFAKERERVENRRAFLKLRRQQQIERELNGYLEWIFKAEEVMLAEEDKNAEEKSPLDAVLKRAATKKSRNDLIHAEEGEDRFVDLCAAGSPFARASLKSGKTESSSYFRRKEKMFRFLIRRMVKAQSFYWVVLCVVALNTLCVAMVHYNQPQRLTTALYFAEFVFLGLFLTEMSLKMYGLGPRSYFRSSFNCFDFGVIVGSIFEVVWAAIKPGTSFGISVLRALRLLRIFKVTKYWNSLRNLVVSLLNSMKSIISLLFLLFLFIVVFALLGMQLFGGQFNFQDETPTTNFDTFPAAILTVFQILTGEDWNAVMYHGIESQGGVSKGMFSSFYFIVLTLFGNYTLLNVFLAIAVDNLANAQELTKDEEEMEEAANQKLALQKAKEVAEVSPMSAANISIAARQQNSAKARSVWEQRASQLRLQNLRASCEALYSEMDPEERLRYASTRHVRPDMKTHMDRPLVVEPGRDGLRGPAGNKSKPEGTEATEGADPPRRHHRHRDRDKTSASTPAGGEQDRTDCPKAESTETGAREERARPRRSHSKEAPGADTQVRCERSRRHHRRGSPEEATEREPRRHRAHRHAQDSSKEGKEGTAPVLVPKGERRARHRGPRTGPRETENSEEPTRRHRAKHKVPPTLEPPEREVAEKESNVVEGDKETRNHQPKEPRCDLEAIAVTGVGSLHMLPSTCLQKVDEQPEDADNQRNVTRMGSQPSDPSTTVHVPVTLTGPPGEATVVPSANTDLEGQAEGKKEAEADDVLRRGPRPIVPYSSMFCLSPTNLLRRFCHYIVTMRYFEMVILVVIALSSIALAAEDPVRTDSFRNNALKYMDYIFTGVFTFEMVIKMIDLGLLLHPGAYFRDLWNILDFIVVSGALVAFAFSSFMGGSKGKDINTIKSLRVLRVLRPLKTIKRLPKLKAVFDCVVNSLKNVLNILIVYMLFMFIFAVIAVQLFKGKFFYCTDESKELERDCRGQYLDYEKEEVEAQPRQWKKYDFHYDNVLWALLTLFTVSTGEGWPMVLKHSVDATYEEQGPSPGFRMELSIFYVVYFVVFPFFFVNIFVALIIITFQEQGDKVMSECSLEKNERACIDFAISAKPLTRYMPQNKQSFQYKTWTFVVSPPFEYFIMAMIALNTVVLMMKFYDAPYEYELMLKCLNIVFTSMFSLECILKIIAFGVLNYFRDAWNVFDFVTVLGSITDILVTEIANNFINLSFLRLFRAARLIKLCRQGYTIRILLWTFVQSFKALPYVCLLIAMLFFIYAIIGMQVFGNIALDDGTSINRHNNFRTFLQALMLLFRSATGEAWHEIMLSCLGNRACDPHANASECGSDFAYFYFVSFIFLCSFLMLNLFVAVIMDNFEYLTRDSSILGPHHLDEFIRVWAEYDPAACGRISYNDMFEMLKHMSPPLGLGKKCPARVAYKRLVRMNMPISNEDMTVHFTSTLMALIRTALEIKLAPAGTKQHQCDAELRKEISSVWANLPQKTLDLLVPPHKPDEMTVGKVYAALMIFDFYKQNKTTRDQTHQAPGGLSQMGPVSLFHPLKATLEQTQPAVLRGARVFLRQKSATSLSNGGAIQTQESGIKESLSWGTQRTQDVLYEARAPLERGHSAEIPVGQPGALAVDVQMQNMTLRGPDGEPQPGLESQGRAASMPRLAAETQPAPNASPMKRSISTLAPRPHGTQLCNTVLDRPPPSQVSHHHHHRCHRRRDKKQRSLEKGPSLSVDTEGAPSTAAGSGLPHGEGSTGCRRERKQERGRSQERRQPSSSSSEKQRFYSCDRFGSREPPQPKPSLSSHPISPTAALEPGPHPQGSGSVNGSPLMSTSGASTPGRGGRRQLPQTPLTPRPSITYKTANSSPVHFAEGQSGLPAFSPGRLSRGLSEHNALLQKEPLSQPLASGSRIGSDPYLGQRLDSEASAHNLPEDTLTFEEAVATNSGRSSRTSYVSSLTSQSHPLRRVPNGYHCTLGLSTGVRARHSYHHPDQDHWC
Calcium, type N ion channel, sequence (P54290 25-944, further chain): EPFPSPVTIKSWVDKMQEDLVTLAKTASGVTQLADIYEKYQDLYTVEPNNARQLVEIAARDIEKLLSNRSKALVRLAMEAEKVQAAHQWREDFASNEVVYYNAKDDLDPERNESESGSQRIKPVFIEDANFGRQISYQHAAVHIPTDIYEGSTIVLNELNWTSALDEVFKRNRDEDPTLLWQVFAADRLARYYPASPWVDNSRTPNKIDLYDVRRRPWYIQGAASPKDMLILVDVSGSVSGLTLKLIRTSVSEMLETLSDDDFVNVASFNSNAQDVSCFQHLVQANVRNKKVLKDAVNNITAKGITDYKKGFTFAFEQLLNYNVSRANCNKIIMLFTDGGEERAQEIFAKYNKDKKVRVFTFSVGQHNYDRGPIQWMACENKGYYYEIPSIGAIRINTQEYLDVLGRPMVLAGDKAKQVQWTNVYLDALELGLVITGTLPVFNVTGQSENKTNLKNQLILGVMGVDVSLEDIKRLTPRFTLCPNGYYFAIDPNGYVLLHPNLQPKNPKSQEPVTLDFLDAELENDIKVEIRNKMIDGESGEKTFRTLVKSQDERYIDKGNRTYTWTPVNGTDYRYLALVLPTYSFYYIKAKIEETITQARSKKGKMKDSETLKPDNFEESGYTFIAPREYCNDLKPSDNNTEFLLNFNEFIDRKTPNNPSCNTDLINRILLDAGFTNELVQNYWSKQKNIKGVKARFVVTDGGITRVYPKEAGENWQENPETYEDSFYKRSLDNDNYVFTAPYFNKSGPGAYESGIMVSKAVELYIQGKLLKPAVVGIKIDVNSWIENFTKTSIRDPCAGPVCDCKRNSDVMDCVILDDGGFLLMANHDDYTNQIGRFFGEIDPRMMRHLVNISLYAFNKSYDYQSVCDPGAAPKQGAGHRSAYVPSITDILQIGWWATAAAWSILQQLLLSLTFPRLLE

SMILES	Methamphetamine-induced cerebellar dopamine depletion, AC927 10 mg/kg (male, Swiss Webster mice [1])	Core body temperature, AC927 alone (male, Swiss Webster mice [2])	Ki [3] [µM]	Methamphetamine-induced striatal dopamine depletion, AC927 10 mg/kg (male, Swiss Webster mice [4])	Ki [5] [µM]	DAT immunoreactivity in striatum, AC927 alone (male, Swiss Webster mice [6]; AC927 10 mg/kg, i.p. + saline, q=3.56, n.s.)	Ki (Melatonin receptor) [µM]	Ki (Serotonin transporter) [µM]	Locomotor activity, dose response of AC927 alone (male, Swiss Webster mice [7]; AC927 0–20 mg/kg, activity quantified for 30 min, F(2,23)=7.45, P < 0.005)	Locomotor activity vs. saline control (male, Swiss Webster mice [7]; AC927 alone 10 mg/kg, q=1.09, n.s.)	Locomotor activity vs. saline control (male, Swiss Webster mice [7]; AC927 alone 20 mg/kg, q=3.80, P < 0.01)	Ki [8] [µM]	Apoptosis in tumor cells (tumor cells)	Ki [9] [µM]	Acute locomotor stimulant effects of cocaine [10]	Cytotoxicity (cell morphology score), methamphetamine (NG108-15 cells)	DAT immunoreactivity in striatum, methamphetamine (male, Swiss Webster mice [6]; methamphetamine 5 mg/kg, i.p., one week later, q=14.26, P < 0.001)	Locomotor activity, dose response of methamphetamine (male, Swiss Webster mice [7]; methamphetamine 0–1 mg/kg, activity quantified for 30 min, F(3,34)=5.93, P < 0.005)	Locomotor activity vs. saline control (male, Swiss Webster mice [7]; methamphetamine 1 mg/kg, Dunnett q=3.61, P < 0.01)
O=C(O)C(=O)O.c1ccc(CCN2CCCCC2)cc1 [AC927, N-phenethylpiperidine oxalate]	significantly attenuated	did not significantly change core body temperature	> 10	significantly attenuated	> 10	no significant effects on DAT expression	> 10	> 10	dose dependently decreased locomotor activity	did not differ significantly from the saline control	differed significantly from the saline control	> 10	attenuate apoptosis in tumor cells	> 10	significantly attenuate the acute locomotor stimulant effects of cocaine	–	–	–	–
CN[C@@H](C)Cc1ccccc1 [Methamphetamine, Methamphetamine hydrochloride, reference compound]	–	–	–	–	–	–	–	–	–	–	–	–	–	–	–	concentration dependent increase in neurotoxicity	significant reduction in DAT immunoreactivity	progressive increase in locomotor activity	differed significantly from the saline control
